Activity and IC50 data for 7 molecules are collected here from ChEMBL document CHEMBL2163200, “Synthesis, biological evaluation, and structure-activity relationships of novel substituted N-phenyl ureidobenzenesulfonate derivatives blocking cell cycle progression in S-phase and inducing DNA double-strand breaks” (J Med Chem, 2012).

Structures are written as SMILES.

Assay [1] relates to Jurkat. Briefly: Cell cycle arrest in human Jurkat E6-1 cells assessed as accumulation at G2/M phase at 7.5 uM after 24 hrs by FACS flow cytometry. The class given is functional. The method in brief: (§1)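 Jurkat E6 cells grown in RPMI 1640 with 10% FBS at 37 °C, 5% CO2. Compounds were serially diluted in medium starting 50% above the M21 IC50. 4.0 × 10^5 cells were exposed for 24 h, then washed and spiked with chicken red blood cells as internal standard. Cells were fixed in ice-cold ethanol, stained with 1 μg/mL DAPI on ice for 1 h, and phase distribution was read by flow cytometry. The control was 0.5% DMSO.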
A general note: In flow cytometry, cells or beads pass a laser one at a time.

A further assay has as its system MCF7. The experiment in a line: Cytotoxicity against human MCF7 cells after 48 hrs by SRB assay. Conditions: MCF7, 48 h. Type of assay: functional, cell-based. The method in brief:
(§2)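 NCI sulforhodamine B protocol. Cells were grown in high-glucose DMEM with 5% FBS and seeded per well at 4 × 10^3 (HT-29), 3.5 × 10^3 (M21) or 3 × 10^3 (MCF-7), then allowed 24 h to attach. Serial dilutions from 200 μM to 780 nM final were applied in DMSO <0.5% for 48 h. Cells were fixed with cold TCA (10% final) and stained with SRB, with absorbance read at 530–568 nm. Growth inhibition was computed against day-0 plates, giving the 50% inhibitory concentration. At least two experiments in triplicate, CV <10%.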

The subject of the next assay is HT-29. The experiment in a line: Cytotoxicity against human HT-29 cells after 48 hrs by SRB assay. Type of assay: functional, cell-based. Conditions: HT-29, 48 h. The method in brief: as §2
Assay [2] concerns Jurkat. The experiment in a line: Cell cycle arrest in human Jurkat E6-1 cells assessed as accumulation at S phase at 7.5 uM after 24 hrs by FACS flow cytometry. Type of assay: functional. The method in brief:
(§3)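 Jurkat E6 T-lymphoblasts in RPMI 1640 with 10% FBS, 37 °C, 5% CO2. […] Chicken red blood cells were added as internal standard. Cells were fixed in ice-cold EtOH and stained with 1 μg/mL DAPI on ice for 1 h before flow cytometry of phase distribution. Vehicle control was 0.5% DMSO.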

Assay [3] relates to Jurkat. The experiment in a line: Cell cycle arrest in human Jurkat E6-1 cells assessed as accumulation at G0/G1 phase at 7.5 uM after 24 hrs by FACS flow cytometry. Type of assay: functional. The method in brief:
(§4)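 Jurkat E6 cells cultured in RPMI 1640 with 10% FBS at 37 °C, 5% CO2. Compounds serially diluted in medium, starting 50% above the M21 IC50. 4.0 × 10^5 cells were exposed for 24 h. Cells were washed with PBS, chicken red blood cells added as internal standard, and fixed in ice-cold EtOH. After 1 h on ice in PBS with 1 μg/mL DAPI, phase distribution was read by flow cytometry. DMSO-treated cells served as control.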

The test system of another assay is M21. The experiment in a line: Cytotoxicity against human M21 cells after 48 hrs by SRB assay. Type of assay: functional, cell-based. Conditions: M21, 48 h. The method in brief:
as §2
For orientation: The SRB assay estimates cell density from bound dye.

The test system of assay [4] is Jurkat. The experiment in a line: Cell cycle arrest in human Jurkat E6-1 cells assessed as accumulation at S phase at 64 uM after 24 hrs by FACS flow cytometry. The class given is functional. The method in brief:
as §3

In assay [5] the test system is Jurkat. Briefly: Cell cycle arrest in human Jurkat E6-1 cells assessed as accumulation at G2/M phase at 64 uM after 24 hrs by FACS flow cytometry. Type of assay: functional. The method in brief:
as §1

Assay [6] has as its system Jurkat. Briefly: Cell cycle arrest in human Jurkat E6-1 cells assessed as accumulation at G0/G1 phase at 64 uM after 24 hrs by FACS flow cytometry. Type of assay: functional. The method in brief:
as §4

The test system of assay [7] is Jurkat. The experiment in a line: Cell cycle arrest in human Jurkat E6-1 cells assessed as accumulation at S phase at 14 uM after 24 hrs by FACS flow cytometry. The class given is functional. The method in brief:
as §1

The test system of assay [8] is Jurkat. The experiment in a line: Cell cycle arrest in human Jurkat E6-1 cells assessed as accumulation at G2/M phase at 14 uM after 24 hrs by FACS flow cytometry. Type of assay: functional. The method in brief: as §4
For assay [9], the system named is Jurkat. The experiment in a line: Cell cycle arrest in human Jurkat E6-1 cells assessed as accumulation at G0/G1 phase at 14 uM after 24 hrs by FACS flow cytometry. Type of assay: functional. The method in brief:
as §4

The test system of assay [10] is Jurkat. The experiment in a line: Cell cycle arrest in human Jurkat E6-1 cells assessed as accumulation at G2/M phase at 28 uM after 24 hrs by FACS flow cytometry. Type of assay: functional. The method in brief: as §1
For assay [11], the system named is Jurkat. The experiment in a line: Cell cycle arrest in human Jurkat E6-1 cells assessed as accumulation at S phase at 28 uM after 24 hrs by FACS flow cytometry. Type of assay: functional. The method in brief:
as §3

In assay [12] the test system is Jurkat. The experiment in a line: Cell cycle arrest in human Jurkat E6-1 cells assessed as accumulation at G0/G1 phase at 28 uM after 24 hrs by FACS flow cytometry. The class given is functional. The method in brief:
as §4

Assay [13] concerns Jurkat. The experiment in a line: Cell cycle arrest in human Jurkat E6-1 cells assessed as accumulation at G2/M phase at 10 uM after 24 hrs by FACS flow cytometry. Type of assay: functional. The method in brief:
as §4

Assay [14] deals with Jurkat. Briefly: Cell cycle arrest in human Jurkat E6-1 cells assessed as accumulation at S phase at 10 uM after 24 hrs by FACS flow cytometry. Type of assay: functional. The method in brief: as §1
The test system of assay [15] is Jurkat. Briefly: Cell cycle arrest in human Jurkat E6-1 cells assessed as accumulation at G0/G1 phase at 10 uM after 24 hrs by FACS flow cytometry. The class given is functional. The method in brief: as §4
Assay [16] concerns Jurkat. Briefly: Cell cycle arrest in human Jurkat E6-1 cells assessed as accumulation at G2/M phase at 24 uM after 24 hrs by FACS flow cytometry. Type of assay: functional. The method in brief:
as §1

Assay [17] has as its system Jurkat. Briefly: Cell cycle arrest in human Jurkat E6-1 cells assessed as accumulation at S phase at 24 uM after 24 hrs by FACS flow cytometry. Type of assay: functional. The method in brief: as §1
The subject of assay [18] is Jurkat. The experiment in a line: Cell cycle arrest in human Jurkat E6-1 cells assessed as accumulation at G0/G1 phase at 24 uM after 24 hrs by FACS flow cytometry. Type of assay: functional. The method in brief:
as §4

Assay [19] has as its system Jurkat. The experiment in a line: Cell cycle arrest in human Jurkat E6-1 cells assessed as accumulation at S phase at 48 uM after 24 hrs by FACS flow cytometry. Type of assay: functional. The method in brief:
as §3

Assay [20] has as its system Jurkat. Briefly: Cell cycle arrest in human Jurkat E6-1 cells assessed as accumulation at G2/M phase at 48 uM after 24 hrs by FACS flow cytometry. The class given is functional. The method in brief:
as §1

Assay [21] deals with Jurkat. The experiment in a line: Cell cycle arrest in human Jurkat E6-1 cells assessed as accumulation at G0/G1 phase at 48 uM after 24 hrs by FACS flow cytometry. The class given is functional. The method in brief:
as §4

In the case of `O=C(NCCCl)Nc1cccc(S(=O)(=O)Oc2ccc(O)cc2)c1`, the results for the Activity in the assay with Jurkat [1], in the assay on Jurkat [2] and in the assay with Jurkat [3] were 22%, 54% and 24%, respectively. Besides, the figures for the IC50 in the assay on MCF7, in the assay with HT-29 and in the assay on M21 were 87 µM, 120 µM and 73 µM, respectively.

In the case of `CCc1ccccc1NS(=O)(=O)c1cccc(NC(=O)NCCCl)c1`, the Activity amounted to 42% in the assay with Jurkat [4], 12% in the assay on Jurkat [5] and 46% with Jurkat [6]. The IC50 was 46 µM in the assay on MCF7, 48 µM in the assay with HT-29 and 65 µM with M21.

As to `CCCc1ccccc1OS(=O)(=O)c1cccc(NC(=O)NCCCCl)c1`, the IC50 is 14 µM with MCF7, 14 µM with HT-29 and 15 µM with M21. Besides, the Activity worked out at 39% in the assay on Jurkat [7], 9% with Jurkat [8] and 52% in the assay on Jurkat [9].

Regarding `Cc1ccccc1OS(=O)(=O)c1cccc(NC(=O)NCCCCl)c1`, the figures for the IC50 in the assay on MCF7, in the assay with HT-29 and with M21 were 27 µM, 21 µM and 29 µM, respectively. Also, the Activity was 19% in the assay with Jurkat [10], 38% in the assay on Jurkat [11] and 43% with Jurkat [12].

Consider `CCCc1ccccc1NS(=O)(=O)c1cccc(NC(=O)NCCCl)c1`, for which the IC50 is 16 µM with MCF7, 15 µM in the assay on HT-29 and 17 µM in the assay on M21. The figures for the Activity in the assay on Jurkat [13], in the assay on Jurkat [14] and with Jurkat [15] were 19%, 39% and 42%, respectively.

Turning to `Cc1ccccc1OS(=O)(=O)c1cccc(NC(=O)NCCCl)c1`, the Activity is given as 11% with Jurkat [16], 44% in the assay with Jurkat [17] and 45% in the assay with Jurkat [18]. The IC50 turned out to be 33 µM in the assay with HT-29 and 40 µM in the assay with M21.

Turning to `Cc1ccccc1NS(=O)(=O)c1ccc(NC(=O)NCCCl)cc1`, the IC50 in the assay with HT-29 was 55 µM; in the assay with M21 it was 63 µM. Also, the Activity was found to be 35% in the assay on Jurkat [19], 20% in the assay on Jurkat [20] and 45% with Jurkat [21].

By IC50 is commonly meant the midpoint of a concentration-inhibition curve.
